Measured values: ChEMBL document CHEMBL2202989, “New adamantane phenylalkylamines with σ-receptor binding affinity and anticancer activity, associated with putative antagonism of neuropathic pain” (J Med Chem, 2012)

What was measured:
[1] = (§1) Growth inhibition of human HUVEC cells after 48 hrs by SRB assay; type: cell-based; conditions: HUVEC cells
Summary of the method: (§2)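 Cells grown in RPMI 1640 with 5% heat-inactivated FCS, 2 mM L-glutamine and antibiotics, 37 °C, 5% CO2. Seeded at 3500–30000 cells/well and left 24 h before dosing. DMSO solutions added at 10-fold dilutions from 100 to 0.01 μM for 48 h. Cells TCA-fixed and SRB-stained, absorbance read at 540 nm; GI50 derived against the time-zero plate.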

HUVEC = test: as §1; type: cell-based; conditions: huvec, 48 h; summary of the method: as §2
PC-3 = test: Growth inhibition of human PC3 cells after 48 hrs by SRB assay; type: functional; conditions: PC-3, 48 h; for CC50: read-out: LC50 (the source's name); summary of the method: as §2
[2] = (§3) Growth inhibition of human NHDF cells after 48 hrs by SRB assay; type: cell-based; conditions: NHDF cells; summary of the method: as §2
NHDF = test: as §3; type: cell-based; conditions: nhdf, 48 h; summary of the method: as §2
OVCAR-5 = test: Growth inhibition of human OVCAR5 cells after 48 hrs by SRB assay; type: functional; conditions: OVCAR-5, 48 h; for CC50: read-out: LC50 (the source's name); summary of the method: as §2
SK-HEP1 = test: Growth inhibition of human SKHEP1 cells after 48 hrs by SRB assay; type: functional; conditions: SK-HEP1, 48 h; for CC50: read-out: LC50 (the source's name); summary of the method: as §2
IGROV-1 = test: Growth inhibition of human IGROV1 cells after 48 hrs by SRB assay; type: functional; conditions: IGROV-1, 48 h; for CC50: read-out: LC50 (the source's name); summary of the method: as §2
MIA PaCa-2 = test: Growth inhibition of human MIAPaCa2 cells after 48 hrs by SRB assay; type: functional; conditions: MIA PaCa-2, 48 h; for CC50: read-out: LC50 (the source's name); summary of the method: as §2
BXPC-3 = test: Growth inhibition of human BxPC3 cells after 48 hrs by SRB assay; type: functional; conditions: BXPC-3, 48 h; summary of the method: as §2
MCF7 = test: Growth inhibition of human MCF7 cells after 48 hrs by SRB assay; type: functional; conditions: MCF7, 48 h; for CC50: read-out: LC50 (the source's name); summary of the method: as §2
[3] = Growth inhibition of human MSC cells after 48 hrs by SRB assay; type: cell-based; summary of the method: as §2
HCT-15 = test: Growth inhibition of human HCT15 cells after 48 hrs by SRB assay; type: functional; conditions: HCT-15, 48 h; for CC50: read-out: LC50 (the source's name); summary of the method: as §2
U-251 = test: Growth inhibition of human U251 cells after 48 hrs by SRB assay; type: functional; conditions: U-251, 48 h; for CC50: read-out: LC50 (the source's name); summary of the method: as §2
HL-60(TB) = test: Growth inhibition of human HL-60(TB) cells after 48 hrs by SRB assay; type: functional; conditions: HL-60, 48 h
Summary of the method: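 Cells kept in RPMI 1640 with 5% FCS at 37 °C, 5% CO2, and seeded 24 h before dosing. Compound given from DMSO at 10-fold dilutions, 100 to 0.01 μM, for 48 h. Cells fixed with TCA, stained with SRB, absorbance read at 540 nm. GI50 taken from a time-zero plate.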

DU-145 = test: Growth inhibition of human DU145 cells after 48 hrs by SRB assay; type: functional; conditions: DU-145, 48 h; summary of the method: as §2
[4] = read-out: LC50 (the source's name)

Row | SMILES | GI50 at 48 h [1] [µM] | LC50 (HUVEC) [µM] | TGI (HUVEC) [µM] | GI50 (PC-3) [µM] | TGI (PC-3) [µM] | CC50 (PC-3) [µM] | GI50 at 48 h [2] [µM] | LC50 (NHDF) [µM] | TGI (NHDF) [µM] | GI50 (OVCAR-5) [µM] | TGI (OVCAR-5) [µM] | CC50 (OVCAR-5) [µM] | GI50 (SK-HEP1) [µM] | TGI (SK-HEP1) [µM] | CC50 (SK-HEP1) [µM] | GI50 (MIA PaCa-2) [µM] | TGI (MIA PaCa-2) [µM] | CC50 (MIA PaCa-2) [µM] | GI50 (BXPC-3) [µM] | LC50 (BXPC-3) [µM] | further results
1 | CCN1CCN(CCc2ccc(C(c3ccccc3)C34CC5CC(CC(C5)C3)C4)cc2)CC1 (stereo not given) | 5.1 | 9.62 | 7.36 | 4.83 | 9.53 | 0.0867 | 7.31 | 100 | 83.6 | 28.1 | 53.8 | 0.0685 | 4.14 | 7.66 | 0.1 | 20.9 | 49.2 | 0.0775 | 8.35 | 0.0898 | GI50 (IGROV-1): 4.49 µM; TGI (IGROV-1): 9.83 µM; CC50 (IGROV-1): 0.0968 µM; TGI (BXPC-3): 45.2 µM; GI50 (MCF7): 3.9 µM; TGI (MCF7): 8.5 µM; CC50 (MCF7): 0.0971 µM; TGI [3]: 2.93 µM; GI50 (HCT-15): 5.64 µM; TGI (HCT-15): 17.2 µM; CC50 (HCT-15): 0.1 µM; GI50 (U-251): 3.54 µM; TGI (U-251): 6.19 µM; CC50 (U-251): 0.00847 µM
2 | CCN1CCN(Cc2ccc(C(c3ccccc3)C34CC5CC(CC(C5)C3)C4)cc2)CC1 (stereo not given) | 1.14 | 9.54 | 5.34 | 7 | 7.9 | 0.0624 | 6.59 | 100 | 66.8 | 18.1 | 43.8 | 0.07 | 5.9 | 24.3 | 0.0902 | 8.24 | 43.7 | 0.0886 | 4.33 | 0.00935 | GI50 (HL-60(TB)): 0.00433 µM; TGI (HL-60(TB)): 0.00775 µM; CC50 (HL-60(TB); [4]): 0.1 µM; TGI (BXPC-3): 6.84 µM; GI50 (DU-145): 5.73 µM; TGI (DU-145): 46.1 µM; CC50 (DU-145; [4]): 0.1 µM; GI50 (MCF7): 2.26 µM; TGI (MCF7): 5.92 µM; CC50 (MCF7): 0.00958 µM; TGI [3]: 4.61 µM; GI50 (HCT-15): 3.36 µM; TGI (HCT-15): 6.36 µM; CC50 (HCT-15): 0.0094 µM; GI50 (U-251): 4.33 µM; TGI (U-251): 7.8 µM; CC50 (U-251): 0.0685 µM
3 | c1ccc(C(c2ccc(CCN3CCCCC3)cc2)C23CC4CC(CC(C4)C2)C3)cc1 (stereo not given) | 5.31 | 100 | 9.33 | 11.6 | 41.2 | 0.092 | 18.6 | 99.34 | 59 | 37.3 | 67.8 | 0.0977 | 8.61 | 58.2 | 0.1 | 35.5 | 63.3 | 0.0911 | 64.7 | 0.1 | GI50 (IGROV-1): 17.7 µM; TGI (IGROV-1): 43.7 µM; CC50 (IGROV-1): 0.0687 µM; TGI (BXPC-3): 100 µM; GI50 (MCF7): 6.93 µM; TGI (MCF7): 42.4 µM; CC50 (MCF7): 0.0985 µM; TGI [3]: 18.3 µM; GI50 (HCT-15): 9.12 µM; TGI (HCT-15): 43.7 µM; CC50 (HCT-15): 0.082 µM; GI50 (U-251): 24.8 µM; TGI (U-251): 55.8 µM; CC50 (U-251): 0.0867 µM
